Laboratory results taken from ChEMBL document CHEMBL4602706, “Natural Product Evodiamine with Borate Trigger Unit: Discovery of Potent Antitumor Agents against Colon Cancer” (ACS Med Chem Lett, 2020).
Calls of active or inactive are those of the source. The rule behind the calls is not given here.

Key:
[1] = tested on: A549; assay: Antiproliferative activity against human A549 cells incubated for 72 hrs by CCK8 assay; assay type: functional, cell-based
Outline: (§1)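 HCT116, MCF-7 and A549 human cancer cell lines; antiproliferative activity read out by CCK8 assay. Evodiamine derivatives and camptothecin served as positive controls.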

[2] = tested on: MCF7; assay: Antiproliferative activity against human MCF7 cells incubated for 72 hrs by CCK8 assay; assay type: functional, cell-based; outline: as §1
[3] = tested on: HCT-116; assay: Antiproliferative activity against human HCT116 cells incubated for 72 hrs by CCK8 assay; assay type: functional, cell-based; outline: as §1
[4] = Inhibition of porcine brain tubulin polymerization measured at 1 min interval for 15 to 30 mins by spectrophotometric method; parameters: species or system Sus scrofa
[5] = target: T1, DNA topoisomerase 1 (Homo sapiens) (UniProt P11387); assay: Inhibition of Top1 (unknown origin) at 125 uM using supercoiled pBR322 plasmid DNA as substrate incubated for 15 mins by PI staining based agarose gel electrophoresis analysis
T1 sequence (whole entry): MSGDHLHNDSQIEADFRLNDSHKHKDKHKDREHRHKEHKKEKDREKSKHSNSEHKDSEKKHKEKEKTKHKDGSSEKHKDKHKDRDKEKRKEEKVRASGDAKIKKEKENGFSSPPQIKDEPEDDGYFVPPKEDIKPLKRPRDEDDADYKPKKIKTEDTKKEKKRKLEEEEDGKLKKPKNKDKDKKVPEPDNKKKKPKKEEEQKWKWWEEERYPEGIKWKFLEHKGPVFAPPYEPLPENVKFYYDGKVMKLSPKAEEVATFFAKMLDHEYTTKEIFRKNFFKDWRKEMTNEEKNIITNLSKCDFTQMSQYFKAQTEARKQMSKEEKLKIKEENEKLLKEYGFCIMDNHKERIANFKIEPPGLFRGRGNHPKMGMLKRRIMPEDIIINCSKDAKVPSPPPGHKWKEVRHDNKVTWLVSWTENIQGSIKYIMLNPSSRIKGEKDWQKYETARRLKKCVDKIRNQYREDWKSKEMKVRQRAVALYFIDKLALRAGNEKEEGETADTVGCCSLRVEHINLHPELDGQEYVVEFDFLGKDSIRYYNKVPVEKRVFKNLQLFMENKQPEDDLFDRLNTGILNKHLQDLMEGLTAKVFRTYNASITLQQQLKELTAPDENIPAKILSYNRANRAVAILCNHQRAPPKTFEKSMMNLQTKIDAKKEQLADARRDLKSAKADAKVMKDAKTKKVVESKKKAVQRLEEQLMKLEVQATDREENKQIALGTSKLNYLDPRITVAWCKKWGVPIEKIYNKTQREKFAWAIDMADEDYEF
Outline: (§2)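 Top1 inhibition tested at 500, 250 and 125 μM, and over 27.9 to 250 μM for selected compounds.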

[6] = target: T1, DNA topoisomerase 1 (Homo sapiens); assay: Inhibition of Top1 (unknown origin) at 500 uM using supercoiled pBR322 plasmid DNA as substrate incubated for 15 mins by PI staining based agarose gel electrophoresis analysis; outline: as §2
[7] = target: T2, DNA topoisomerase II (Homo sapiens) (UniProt P11388+Q02880); assay: Inhibition of Top2 (unknown origin) at 50 uM using supercoiled pBR322 plasmid DNA as substrate incubated for 30 mins by PI staining based agarose gel electrophoresis analysis; assay type: protein assay
[8] = target: T2, DNA topoisomerase II (Homo sapiens); assay: Inhibition of Top2 (unknown origin) using supercoiled pBR322 plasmid as substrate incubated for 30 mins by PI staining based agarose gel electrophoresis analysis; assay type: protein assay
[9] = tested on: HCT-116; assay: Induction of cell cycle arrest in human HCT116 cells assessed as accumulation at G1 phase at 0.4 uM incubated for 24 hrs by propidium iodide staining based flow cytometry (reference value: 38.49 to 51.18%); assay type: functional
[10] = tested on: HCT-116; assay: Induction of apoptosis in human HCT116 cells incubated for 48 hrs by AnnexinV-FITC/PI staining based flow cytometric analysis; assay type: functional, cell-based
[11] = target: T1, DNA topoisomerase 1 (Homo sapiens); assay: Inhibition of Top1 (unknown origin) at 83.3 uM using supercoiled pBR322 plasmid DNA as substrate incubated for 15 mins by PI staining based agarose gel electrophoresis analysis
[12] = tested on: HCT-116; assay: Induction of cell cycle arrest in human HCT116 cells assessed as accumulation at S phase at 0.2 uM incubated for 24 hrs by propidium iodide staining based flow cytometry (reference value: 30.31 to 40.69%); assay type: functional
[13] = Drug metabolism in human HCT116 cells assessed as 3-Fluoro-10-hydroxy-14-methyl-8,13,13b,14-tetrahydro-7H-indolo[2',3':3,4]pyrido[2,1-b]quinazolin-5-one release by measuring parent compound retention time incubated for 8 hrs by UPLC-QTOF/MS analysis; assay type: ADME, cell-based; settings: hct-116, 8 h
Outline: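 Compounds incubated with HCT116 cells; culture media analysed by HPLC after 8, 48 and 72 h. Relative release rate taken from relative peak areas; parent and product identified by retention time.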

[14] = tested on: HCT-116; assay: Induction of apoptosis in human HCT116 cells assessed as apoptotic cells at 0.2 uM incubated for 48 hrs by AnnexinV-FITC/PI staining based flow cytometric analysis (reference value: 6.25 to 8.23%); assay type: functional
Outline: (§3)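 HCT116 cells exposed to 0.05, 0.2 or 0.4 μM for 48 h. Apoptotic cells quantified by flow cytometry, n = 3.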

[15] = tested on: HCT-116; assay: Induction of cell cycle arrest in human HCT116 cells assessed as accumulation at S phase at 0.4 uM incubated for 24 hrs by propidium iodide staining based flow cytometry (reference value: 30.31 to 40.69%); assay type: functional
[16] = tested on: HCT-116; assay: Induction of cell cycle arrest in human HCT116 cells assessed as accumulation at G2 phase at 0.05 uM incubated for 24 hrs by propidium iodide staining based flow cytometry (reference value: 18.51 to 20.82%); assay type: functional
[17] = tested on: HCT-116; assay: Induction of cell cycle arrest in human HCT116 cells assessed as accumulation at G1 phase at 0.05 uM incubated for 24 hrs by propidium iodide staining based flow cytometry (reference value: 38.49 to 51.18%); assay type: functional
[18] = tested on: HCT-116; assay: Induction of cell cycle arrest in human HCT116 cells assessed as accumulation at G1 phase at 0.2 uM incubated for 24 hrs by propidium iodide staining based flow cytometry (reference value: 38.49 to 51.18%); assay type: functional
[19] = Drug metabolism in human HCT116 cells assessed as 3-Fluoro-10-hydroxy-14-methyl-8,13,13b,14-tetrahydro-7H-indolo[2',3':3,4]pyrido[2,1-b]quinazolin-5-one release at 0.2 mM by UPLC-QTOF/MS analysis relative to control; assay type: ADME, cell-based; settings: hct-116, 200 µM, TDE = time-dependent effect
[20] = Drug metabolism in PBS buffer assessed as H2O2-mediated 3-Fluoro-10-hydroxy-14-methyl-8,13,13b,14-tetrahydro-7H-indolo[2',3':3,4]pyrido[2,1-b]quinazolin-5-one release rate at pH 7.4 incubated for 8 hrs in presence of 0.05 mM H2O2 by HPLC analysis; assay type: physicochemical; settings: pH 7.4, 8 h
Outline: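 Release of the parent compound after treatment with H2O2 at varied concentrations, including 0.05 mM, in PBS pH 7.4. Analysed by HPLC.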

[21] = Metabolic stability in mouse liver microsomes assessed as half life at 1 uM preincubated with compound followed by NADPH addition measured upto 45 mins by LC-MS/MS analysis; assay type: ADME, Microsome
Outline: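 In vitro stability in liver microsomes; terminal half-life determined.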

[22] = tested on: HCT-116; assay: Induction of cell cycle arrest in human HCT116 cells assessed as accumulation at S phase at 0.05 uM incubated for 24 hrs by propidium iodide staining based flow cytometry (reference value: 30.31 to 40.69%); assay type: functional
[23] = tested on: HCT-116; assay: Induction of apoptosis in human HCT116 cells assessed as apoptotic cells at 0.4 uM incubated for 48 hrs by AnnexinV-FITC/PI staining based flow cytometric analysis (reference value: 6.25 to 8.23%); assay type: functional; outline: as §3
[24] = tested on: HCT-116; assay: Induction of cell cycle arrest in human HCT116 cells assessed as accumulation at G2 phase at 0.4 uM incubated for 24 hrs by propidium iodide staining based flow cytometry (reference value: 18.51 to 20.82%); assay type: functional
[25] = tested on: HCT-116; assay: Induction of apoptosis in human HCT116 cells assessed as apoptotic cells at 0.05 uM incubated for 48 hrs by AnnexinV-FITC/PI staining based flow cytometric analysis (reference value: 6.25 to 8.23%); assay type: functional; outline: as §3
[26] = tested on: HCT-116; assay: Induction of cell cycle arrest in human HCT116 cells assessed as accumulation at G2 phase at 0.2 uM incubated for 24 hrs by propidium iodide staining based flow cytometry (reference value: 18.51 to 20.82%); assay type: functional
[27] = Homo sapiens, A549, 72 h, read-out: IC50
[28] = Homo sapiens, MCF7, 72 h, read-out: IC50
[29] = Homo sapiens, HCT-116, 72 h, read-out: IC50

CN1c2ccccc2C(=O)N2CCc3c([nH]c4ccc(OCc5ccc(B6OC(C)(C)C(C)(C)O6)cc5)cc34)C21 (stereo not given)
IC50 [1, 27]: 390 nM | IC50 [2, 28]: 160 nM | IC50 [3, 29]: 100 nM

CC[C@@]1(O)C(=O)OCc2c1cc1n(c2=O)Cc2cc3ccccc3nc2-1 [CAMPTOTHECIN]
IC50 [1, 27]: 39 nM | IC50 [2, 28]: 84 nM | IC50 [3, 29]: 9 nM

CN1c2ccc(F)cc2C(=O)N2CCc3c(n(C(=O)OC(C)(C)C)c4ccc(OCc5ccc(B(O)O)cc5)cc34)C21 (stereo not given)
IC50 [1, 27]: 2130 nM | IC50 [2, 28]: 2390 nM | IC50 [3, 29]: 4910 nM

CN1c2ccccc2C(=O)N2CCc3c([nH]c4ccc(OC(=O)OCc5ccc(B(O)O)cc5)cc34)C21 (stereo not given)
IC50 [4]: 25700 nM | IC50 [1, 27]: 130 nM | inhibition [5]: Active | inhibition [6]: Active | IC50 [2, 28]: 140 nM | inhibition [7]: Active | IC50 [3, 29]: 52 nM

CN1c2ccccc2C(=O)N2CCc3c([nH]c4ccc(O)cc34)C21 (stereo not given)
IC50 [1, 27]: 84 nM | inhibition [6]: Active | IC50 [2, 28]: 270 nM | IC50 [3, 29]: 55 nM

CN1c2ccc(F)cc2C(=O)N2CCc3c(n(C(=O)OC(C)(C)C)c4ccc(OCc5ccc(B6OC(C)(C)C(C)(C)O6)cc5)cc34)C21 (stereo not given)
IC50 [1, 27]: 2230 nM | IC50 [2, 28]: 7850 nM | IC50 [3, 29]: 2170 nM

COc1cc([C@@H]2c3cc4c(cc3[C@@H](O[C@@H]3O[C@@H]5CO[C@@H](C)O[C@H]5[C@H](O)[C@H]3O)[C@H]3COC(=O)[C@H]23)OCO4)cc(OC)c1O
inhibition [8]: Active

CN1c2ccc(F)cc2C(=O)N2CCc3c([nH]c4ccc(B5OC(C)(C)C(C)(C)O5)cc34)C21 (stereo not given)
IC50 [1, 27]: 110 nM | IC50 [2, 28]: 960 nM | IC50 [3, 29]: 170 nM

CN1c2ccc(F)cc2C(=O)N2CCc3c([nH]c4ccc(OC(=O)OCc5ccc(B(O)O)cc5)cc34)C21 (stereo not given)
Activity [9]: 5.41% | Activity [10]: Dose-dependent effect | inhibition [11]: Active | Activity [12]: 48.96% | Retention_time [13]: 8.6 min | Activity [14]: 54.28% | Activity [15]: 43.36% | Activity [16]: 29.47% | Activity [17]: 14.09% | Activity [18]: 7.6% | IC50 [1, 27]: 44 nM | inhibition [5]: Active | inhibition [6]: Active | Drug metabolism [19]: Tde | Drug metabolism [20]: Dose-dependent effect | IC50 [2, 28]: 32 nM | half-life at 1 µM [21]: 44.4 s | inhibition [7]: Active | Activity [22]: 56.44% | IC50 [3, 29]: 41 nM | Activity [23]: 64.47% | inhibition [8]: Active | Activity [24]: 51.23% | Activity [25]: 44.4% | Activity [26]: 43.45%

CC(=O)Oc1ccc(CCl)cc1
IC50 ([1]; a549): Not Active | IC50 ([2]; mcf7): Not Active | IC50 ([3]; hct-116): Not Active
